Tests used:
[1] = biological target: T1, Monoacylglycerol lipase ABHD6 (Homo sapiens, UniProt Q9BV23); assay: Inhibition of human ABHD6 using 2-AG as natural substrate by fluorescence based assay
T1 sequence (Q9BV23 whole entry): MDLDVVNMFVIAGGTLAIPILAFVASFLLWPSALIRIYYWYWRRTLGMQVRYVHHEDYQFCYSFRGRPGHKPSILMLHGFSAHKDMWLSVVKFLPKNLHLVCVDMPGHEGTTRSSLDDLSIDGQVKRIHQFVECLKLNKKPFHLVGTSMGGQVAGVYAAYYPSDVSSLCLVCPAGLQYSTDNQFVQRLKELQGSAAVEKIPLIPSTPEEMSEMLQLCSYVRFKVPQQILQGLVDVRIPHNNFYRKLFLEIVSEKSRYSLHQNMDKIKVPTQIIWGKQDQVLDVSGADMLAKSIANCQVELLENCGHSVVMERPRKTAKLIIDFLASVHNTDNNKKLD
Procedure, shortened: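 Coupled fluorescence assay: 2-AG hydrolysis detected via glycerol kinase, glycerol-3-phosphate oxidase and HRP (0.2 U/mL each), 0.125 mM ATP and 10 µM Amplifu Red. Conditions: 25 µM 2-AG, 0.5% acetonitrile, 5% DMSO, ABHD6 membrane protein 40 µg/mL final. n = 4.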

[2] = biological target: T2, Diacylglycerol lipase-alpha (Homo sapiens, UniProt Q9Y4D2); assay: Inhibition of full length recombinant human DAGLalpha expressed in HEK293T cell membranes using PNP butyrate as substrate by colorimetric assay; design: species or system HEK-293T
T2 sequence (Q9Y4D2 whole entry): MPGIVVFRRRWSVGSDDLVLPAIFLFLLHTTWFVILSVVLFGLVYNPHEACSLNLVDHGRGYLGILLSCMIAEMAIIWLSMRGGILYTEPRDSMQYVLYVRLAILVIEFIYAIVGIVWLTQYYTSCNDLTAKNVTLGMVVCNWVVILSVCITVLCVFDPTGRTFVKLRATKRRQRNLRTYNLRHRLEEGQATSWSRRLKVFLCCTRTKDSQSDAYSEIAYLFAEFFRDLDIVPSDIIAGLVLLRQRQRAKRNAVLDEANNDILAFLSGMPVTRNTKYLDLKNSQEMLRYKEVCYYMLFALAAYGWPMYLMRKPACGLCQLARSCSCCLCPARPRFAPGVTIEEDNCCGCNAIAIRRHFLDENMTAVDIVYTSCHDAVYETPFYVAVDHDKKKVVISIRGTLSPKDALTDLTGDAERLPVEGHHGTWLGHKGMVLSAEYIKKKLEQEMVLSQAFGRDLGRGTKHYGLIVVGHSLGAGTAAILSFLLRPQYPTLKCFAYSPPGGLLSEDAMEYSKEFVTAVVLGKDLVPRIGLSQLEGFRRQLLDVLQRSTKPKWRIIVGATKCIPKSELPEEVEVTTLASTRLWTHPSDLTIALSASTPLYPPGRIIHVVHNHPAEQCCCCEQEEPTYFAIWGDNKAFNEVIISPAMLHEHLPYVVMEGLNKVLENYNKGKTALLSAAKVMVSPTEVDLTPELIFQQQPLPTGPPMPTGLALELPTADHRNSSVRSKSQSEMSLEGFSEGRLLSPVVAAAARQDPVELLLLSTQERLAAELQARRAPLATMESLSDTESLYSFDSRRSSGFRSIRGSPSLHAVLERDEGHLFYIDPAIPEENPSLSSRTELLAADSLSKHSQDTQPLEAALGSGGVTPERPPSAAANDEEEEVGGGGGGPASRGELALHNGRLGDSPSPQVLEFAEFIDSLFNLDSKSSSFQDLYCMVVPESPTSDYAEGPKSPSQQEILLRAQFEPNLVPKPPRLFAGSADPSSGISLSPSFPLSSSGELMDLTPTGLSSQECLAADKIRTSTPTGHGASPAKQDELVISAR
Procedure, shortened: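 Membranes from HEK293T cells transiently transfected with human DAGLα (PEI transfection, harvested at 72 h), used at 0.05 µg/µL final protein in 50 mM HEPES pH 7.2. Activity was read colorimetrically from para-nitrophenylbutyrate hydrolysis. n = 4, mean ± SEM.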

Mus musculus = species: Mus musculus; assay: Selectivity ratio of IC50 for ABHD6 in mouse brain membrane proteome to IC50 for DAGLalpha in mouse brain membrane proteome; assay type: cell membranes
Procedure, shortened: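 Ratio of DAGLα and ABHD6 […] values, both from competitive gel ABPP in mouse brain membrane proteome. Inhibitor was preincubated 30 min at r.t., then MB064 (250 nM final) was added for 20 min. Band intensities were normalized to vehicle and fitted with a variable-slope curve. n = 3.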

[3] = biological target: T3, Diacylglycerol lipase-alpha (Mus musculus, UniProt Q6WQJ1); assay: (§1) Inhibition of MB064 probe binding to DAGLalpha in mouse brain membrane proteome preincubated for 30 mins followed by MB064 probe addition measured after 20 mins by gel-based competitive activity based protein profiling assay; assay type: cell membranes
T3 sequence (Q6WQJ1 whole entry): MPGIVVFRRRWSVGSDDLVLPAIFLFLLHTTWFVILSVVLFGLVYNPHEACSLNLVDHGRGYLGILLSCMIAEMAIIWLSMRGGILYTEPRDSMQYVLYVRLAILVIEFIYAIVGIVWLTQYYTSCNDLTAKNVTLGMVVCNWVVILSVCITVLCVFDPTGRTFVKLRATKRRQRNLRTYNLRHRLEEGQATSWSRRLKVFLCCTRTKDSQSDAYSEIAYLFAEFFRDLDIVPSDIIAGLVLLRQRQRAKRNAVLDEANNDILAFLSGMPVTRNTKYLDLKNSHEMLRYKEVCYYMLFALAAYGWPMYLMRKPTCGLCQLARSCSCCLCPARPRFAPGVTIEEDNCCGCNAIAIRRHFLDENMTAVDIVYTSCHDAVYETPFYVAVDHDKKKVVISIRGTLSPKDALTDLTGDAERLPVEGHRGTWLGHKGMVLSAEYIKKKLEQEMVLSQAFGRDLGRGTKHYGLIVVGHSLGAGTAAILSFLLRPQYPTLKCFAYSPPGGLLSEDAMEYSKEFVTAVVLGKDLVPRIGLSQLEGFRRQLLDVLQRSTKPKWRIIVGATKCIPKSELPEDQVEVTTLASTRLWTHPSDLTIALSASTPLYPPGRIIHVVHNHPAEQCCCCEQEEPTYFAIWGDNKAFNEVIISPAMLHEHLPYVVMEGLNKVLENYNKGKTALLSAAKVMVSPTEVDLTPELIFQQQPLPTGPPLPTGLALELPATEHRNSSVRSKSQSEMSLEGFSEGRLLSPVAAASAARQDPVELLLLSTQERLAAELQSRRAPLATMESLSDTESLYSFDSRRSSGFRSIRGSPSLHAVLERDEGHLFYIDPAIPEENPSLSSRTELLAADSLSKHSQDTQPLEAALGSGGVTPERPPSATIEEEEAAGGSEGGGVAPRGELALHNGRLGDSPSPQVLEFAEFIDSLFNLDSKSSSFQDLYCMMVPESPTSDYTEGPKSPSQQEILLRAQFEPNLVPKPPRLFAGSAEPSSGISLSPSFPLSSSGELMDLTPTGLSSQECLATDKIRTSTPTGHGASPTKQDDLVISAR
Procedure, shortened: (§2)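 Mouse brain membrane proteome (2 mg/mL) preincubated with inhibitor or DMSO vehicle for 30 min at r.t., then labelled with MB064 at 250 nM final for 20 min at r.t. and quenched in Laemmli buffer. Fluorescent bands were quantified against vehicle set to 100%, and IC50 was taken from a variable-slope log(inhibitor) vs normalized response fit. n = 3.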

[4] = biological target: T4, Diacylglycerol lipase-alpha (Mus musculus) (UniProt Q6WQJ1); assay: as §1; assay type: cell membranes; procedure, shortened: as §2
T4 sequence (whole entry): T3 sequence (Q6WQJ1 whole entry)

[5] = biological target: T5, Monoacylglycerol lipase ABHD6 (Mus musculus, UniProt Q8R2Y0); assay: Inhibition of MB064 probe binding to ABHD6 in mouse brain membrane proteome preincubated for 30 mins followed by MB064 probe addition measured after 20 mins by gel-based competitive activity based protein profiling assay; assay type: cell membranes; procedure, shortened: as §2
T5 sequence (Q8R2Y0 whole entry): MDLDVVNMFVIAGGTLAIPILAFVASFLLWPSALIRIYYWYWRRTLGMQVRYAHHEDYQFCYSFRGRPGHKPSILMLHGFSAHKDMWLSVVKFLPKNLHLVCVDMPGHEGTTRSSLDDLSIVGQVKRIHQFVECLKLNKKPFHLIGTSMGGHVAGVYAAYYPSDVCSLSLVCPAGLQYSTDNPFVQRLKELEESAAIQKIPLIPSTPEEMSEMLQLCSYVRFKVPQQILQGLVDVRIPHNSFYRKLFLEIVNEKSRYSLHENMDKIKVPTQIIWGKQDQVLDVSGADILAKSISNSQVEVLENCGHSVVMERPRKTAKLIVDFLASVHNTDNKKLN

Row | Compound | IC50 [1] [nM] | IC50 [2] [nM] | Ratio IC50 (Mus musculus) | IC50 [3] [nM] | inhibition [4] | IC50 [5] [nM]
1 | CC(O)(c1ccccc1)c1cnn(C(=O)N2CCCCC2Cc2ccccc2)n1 (stereo not given) | 3160 | 398 |  |  |  | 
2 | CC(C)(O)c1cnn(C(=O)N2CCCCC2Cc2ccccc2)n1 (stereo not given) | > 10000 | 5010 |  |  |  | 
3 | O=C(N1C[C@H](O)C=C[C@@H]1Cc1ccccc1)n1ncc(C(O)(c2ccc(F)cc2)c2ccc(F)cc2)n1 | 39.8 | 12.6 |  |  |  | 
4 | O=C(N1CCCCC1Cc1ccccc1)n1ncc(C(O)(C2CCCCC2)C2CCCCC2)n1 (stereo not given) | 7940 | 100 |  |  |  | 
5 | O=C(N1CCCCC1Cc1ccccc1)n1ncc(C(O)(c2ccccn2)c2ccccn2)n1 (stereo not given) | 3160 | 158 |  |  |  | 
6 | CO[C@@H]1CC[C@H](Cc2ccccc2)N(C(=O)n2ncc(C(O)(c3ccc(F)cc3)c3ccc(F)cc3)n2)C1 | 50.1 | 0.794 | 25 | 2 | Dose-dependent effect | 50.1
7 | O=C(N1CCCCC1COc1ccccc1)n1ncc(C(O)(c2ccccc2)c2ccccc2)n1 (stereo not given) | 158 | 7.94 |  |  |  | 
8 | CO[C@H]1CC[C@H](Cc2ccccc2)N(C(=O)n2ncc(C(O)(c3ccc(F)cc3)c3ccc(F)cc3)n2)C1 | 126 | 7.94 | 5 | 79.4 | Dose-dependent effect | 398
9 | O=C(N1CCCCC1Cc1ccccc1)n1ncc(C2(O)CCCCC2)n1 (stereo not given) | 3160 | 1580 |  |  |  | 
10 | COC(c1ccc(F)cc1)(c1ccc(F)cc1)c1cnn(C(=O)N2CCCCC2Cc2ccccc2)n1 (stereo not given) | > 10000 | 12.6 |  |  |  | 
11 | COc1cccc(CC2CCCCN2C(=O)n2ncc(C(O)(c3ccc(F)cc3)c3ccc(F)cc3)n2)c1 (stereo not given) | 158 | 3.16 |  |  |  | 
12 | O=C(N1CCCCC1COc1ccc(F)cc1)n1ncc(C(O)(c2ccccc2)c2ccccc2)n1 (stereo not given) | 251 | 6.31 |  |  |  | 
13 | O=C(N1C[C@@H](O)C=C[C@@H]1Cc1ccccc1)n1ncc(C(O)(c2ccc(F)cc2)c2ccc(F)cc2)n1 | 251 | 20 |  |  |  | 
14 | O=C(N1C[C@@H](O)CC[C@@H]1Cc1ccccc1)n1ncc(C(O)(c2ccc(F)cc2)c2ccc(F)cc2)n1 | 200 | 6310 |  |  |  | 
15 | COc1ccc(CC2CCCCN2C(=O)n2ncc(C(O)(c3ccc(F)cc3)c3ccc(F)cc3)n2)cc1 (stereo not given) | 251 | 5.01 |  |  |  | 
16 | O=C(N1C[C@H](O)CC[C@@H]1Cc1ccccc1)n1ncc(C(O)(c2ccc(F)cc2)c2ccc(F)cc2)n1 | 158 | 20 |  |  |  | 
17 | O=C(N1CCCCC1COc1ccc(F)cc1)n1ncc(C(O)(c2ccc(F)cc2)c2ccc(F)cc2)n1 (stereo not given) | 200 | 5.01 |  |  |  | 
18 | O=C(N1C[C@@H](OCC2CC2)CC[C@@H]1Cc1ccccc1)n1ncc(C(O)(c2ccc(F)cc2)c2ccc(F)cc2)n1 | 2510 | 20 | 145 | 79.4 | Dose-dependent effect | > 10000
19 | O=C(N1CCCC[C@@H]1Cc1ccccc1)n1ncc(C(O)(c2ccc(F)cc2)c2ccc(F)cc2)n1 |  | 0.794 |  |  |  | 
20 | O=C(N1CCCCC1Cc1ccccc1)n1ncc(C(O)(c2ccc(F)cc2)c2ccc(F)cc2)n1 (stereo not given) | 25.1 | 1 |  |  |  | 
21 | O=C(N1C[C@H](OCC2CC2)CC[C@@H]1Cc1ccccc1)n1ncc(C(O)(c2ccc(F)cc2)c2ccc(F)cc2)n1 | 39.8 | 0.631 | 160 | 2 | Dose-dependent effect | 316
22 | O=C(N1CCCCC1COc1ccccc1)n1ncc(C(O)(c2ccc(F)cc2)c2ccc(F)cc2)n1 (stereo not given) | 200 | 5.01 |  |  |  | 
23 | CCC1CCCCN1C(=O)n1ncc(-c2ccc(-c3ccccc3)cc2)n1 (stereo not given) |  | 3980 |  |  |  | 

Source: ChEMBL document CHEMBL3877306, “Triazole Ureas Act as Diacylglycerol Lipase Inhibitors and Prevent Fasting-Induced Refeeding” (J Med Chem, 2017)
